p-CIP stab down – lowers stability of the mouse p/CIP coactivator protein | Q05BA5 | F442A p/CIP-EGFP cells, EGFP fluorescence, 16 h | decrease of EGFP signal, % at 10 µM | actives 0.01% (n = 290,000) | AID 1984;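 active = EGFP signal decrease of at least 30% at 10 µM or well 3 SD below plate mean, unless failing retest; inactive = the rest, including hits failing retest or dose response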
XBP1 UPR activ – adaptive UPR (XBP1) activation; CHO-XBP1 luciferase reporter, IRE1-XBP1 UPR activation, luminescence; percent of tunicamycin response, DMSO as zero; activation, % at 20 µM; actives 0.33% (n = 330,000); AID 463104;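 active = versus positive control, 20 µM dose yields 30% or more activation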
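Assay system: IRE1-XBP1 luciferase reporter CHO line. Input: 1000 cells/well. Buffer or medium: F12 with 10% serum. Doses: 20 µM, 1% DMSO. Times: overnight seeding at 37 °C, 6 h compound treatment at 37 °C. Technique: Steady-Glo luciferase glow luminescence, 10 min after reagent addition.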
Dynein cargo inh – dynein cargo transport inhibition | 3617.4 mouse cells, GR-EGFP nuclear translocation imaging; test concentration mostly 20 µM; stimulated with dexamethasone, 1 µM; active compounds read low | z-score, hits read low | actives 0.47% (n = 220,000);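 active = plate z-score of nuclear minus cytoplasmic receptor signal below a set negative limit, without overly bright fluorescence or cell loss, cut at about -3.5 in these data, passing the limit was not always enough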;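 also: z-score of nuclear minus cytoplasmic ring GR-EGFP intensity difference per well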
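Buffer or medium – tet-free medium with charcoal-stripped serum · Signal – automated 10x imaging of fixed Hoechst-stained cells · Also added – dexamethasone agonist, 1.0 µM final, for 30 min · Incubation – induction 48 h, compound 1 h, agonist 30 min · Read-out – GR-EGFP nuclear translocation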
CHOP inh – inhibitors of CHOP induction in ER stress response. AID 2732. actives 3.8% (n = 220,000). inhibition, % at 10 µM. CHO-K1 CHOP-promoter luciferase, tunicamycin-induced, 15-18 h;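 active = compounds that reduced the stress-induced luciferase reporter signal by more than about 70% of percent inhibition, limit read from the data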
Beta2AR agonist – agonists of human beta-2 adrenergic receptor inducing internalization; P07550; Am2.2-beta2AR cells, FAP receptor internalization, flow cytometry; response, % (test concentration not listed); actives 0.43% (n = 340,000);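 active = response above a set limit, near 3 SD of response in nonfluorescent compounds, cut at about 42% in these data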
Target sequence (P07550 whole entry, looked up): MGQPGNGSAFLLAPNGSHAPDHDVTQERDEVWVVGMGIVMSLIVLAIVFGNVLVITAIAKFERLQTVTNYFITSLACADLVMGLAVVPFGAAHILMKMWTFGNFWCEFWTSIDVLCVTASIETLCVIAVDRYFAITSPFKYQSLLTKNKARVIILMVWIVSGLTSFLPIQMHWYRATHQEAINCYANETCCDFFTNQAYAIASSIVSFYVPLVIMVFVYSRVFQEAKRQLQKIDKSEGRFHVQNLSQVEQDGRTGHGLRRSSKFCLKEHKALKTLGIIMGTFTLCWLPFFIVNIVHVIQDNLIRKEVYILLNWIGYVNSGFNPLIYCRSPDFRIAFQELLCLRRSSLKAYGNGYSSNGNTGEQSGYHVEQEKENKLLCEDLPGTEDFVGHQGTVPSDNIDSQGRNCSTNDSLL
CHOP UPR activ – activators of apoptotic arm of unfolded protein response (CHOP); CHO-CHOP luciferase reporter, UPR activation, luminescence; percent of tunicamycin response over DMSO baseline; activation, % at 10 µM; actives 0.34% (n = 330,000);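 active = at 10 µM dose, activation of 40% or more, normalized to positive control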
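Dosing – one dose, 10 µM in 0.5% DMSO · System – CHO-CHOP cells, stable luciferase reporter of PERK-eIF2a-CHOP signalling · Input – 500 cells/well · Control set – tunicamycin 10 µg/mL final as positive, DMSO-only wells as negative · Timing – 6 h compound treatment, 37 °C · Measure – % activation vs tunicamycin · Technique – luminescence read with Steady-Glo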
B2AR ag CP1 – agonists of human beta-2 adrenergic receptor. shares compounds with Beta2AR agonist. Am2.2-beta2AR cells, FAP surface receptor, flow cytometry; active compounds read low. percent response (surface receptor), % at 10 µM. actives 25% (n = 1,100). AID 540358;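 active = surface receptor percent response at or below 58%, roughly 3 SD from nonfluorescent compounds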
B2AR FAP counter – flagged in Am2.2 fluorescence counterscreen for beta-2AR agonists | Am2.2 cells, FAP fluorogen flow cytometry; active compounds read low | shares compounds with Beta2AR agonist | calls only at 10 µM | 1,100 tested, under 10 active;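 active = percent response below a set limit in fluorescence channel 1 and below 50% in channel 8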
Each line names hits and unclear results; the compound was inactive in the other large screens (follow-up assays come after a bar, where shown). This is one part of a sample in which hits are shown more often than they occur.

Cc1[nH]nc(-c2ccc(O)cc2O)c1Oc1ccccc1	none
CC(C)Oc1ccc(/C=N/NC(N)=S)cc1	none | B2AR ag CP1 inactive | B2AR FAP counter inactive
CC1CCC(NC(=O)CCS(=O)(=O)c2ccc3c(c2)CCN3C(=O)C2CC2)CC1 (stereo unspecified)	Beta2AR agonist 105 (no result: Dynein cargo inh, CHOP inh) | B2AR ag CP1 18 | B2AR FAP counter inactive
Cc1ccc(Cn2c(N)c(S(=O)(=O)c3cccs3)c3nc4ccccc4nc32)cc1	Beta2AR agonist 52 | B2AR ag CP1 inactive | B2AR FAP counter inactive
COc1ccc(C(=O)N2CCN(c3ccc(NC(=O)Cc4ccccc4)cc3)CC2)cc1	none (no result: Dynein cargo inh, CHOP inh)
COc1ccc(N2CC(C(=O)Nc3nnc(SCCC4OCCO4)s3)CC2=O)cc1 (stereo unspecified)	none (no result: Dynein cargo inh, CHOP inh)
CCn1nc(NS(=O)(=O)c2ccc(NC(C)=O)cc2)c2cc3ccccc3nc21	Beta2AR agonist 53 (no result: Dynein cargo inh, CHOP inh) | B2AR ag CP1 inactive | B2AR FAP counter inactive
Cc1ccc(NS(=O)(=O)N2CCOCC2)c(C)c1	none (no result: Dynein cargo inh, CHOP inh)
CC(NC(=O)Nc1ccc(Cl)cc1)c1ccccc1 (stereo unspecified)	none (no result: Dynein cargo inh, CHOP inh)
CSc1nc(SCCO)c2sc3nc(-c4ccco4)c4c(c3c2n1)CC(C)(C)OC4	Beta2AR agonist 100 (no result: XBP1 UPR activ, CHOP UPR activ) | B2AR ag CP1 6.5 | B2AR FAP counter inactive
CCn1nc(NS(=O)(=O)c2ccc(C)cc2)c2cc3ccccc3nc21	none (no result: Dynein cargo inh, CHOP inh) | B2AR ag CP1 inactive | B2AR FAP counter inactive
Cc1nc(SCC(=O)NC(C)c2ccccc2)c2oc3ccccc3c2n1 (stereo unspecified)	none
COC(=O)c1ccc(COC(=O)CNC(=O)CNC(=O)c2ccc(OC)cc2)cc1	none (no result: p-CIP stab down, Dynein cargo inh, CHOP inh)
CCn1nc(NS(=O)(=O)c2ccc([N+](=O)[O-])cc2)c2cc3ccccc3nc21	Beta2AR agonist 64 (no result: Dynein cargo inh, CHOP inh) | B2AR ag CP1 inactive | B2AR FAP counter inactive
COc1ccc(C(=O)N/N=C/c2sc3ccccc3c2O)cc1	none (no result: XBP1 UPR activ, CHOP UPR activ)
CC(C)Cc1nc2sc3c(NCc4ccco4)ncnc3c2c2c1COC(C)(C)C2	Beta2AR agonist 65 | B2AR ag CP1 28 | B2AR FAP counter inactive
CC1(C)Cc2c(c(-c3ccco3)nc3sc4c(NCCO)ncnc4c23)CO1	Beta2AR agonist 100 | B2AR ag CP1 16 | B2AR FAP counter inactive
COc1ccc(OC)c(NC(=O)COC(=O)C2CCCCC2)c1	none (no result: p-CIP stab down, Dynein cargo inh, CHOP inh)
COc1cc(OC)nc(NC(=O)CSc2nnc(-c3ccccc3)n2C2CCCCC2)n1	Beta2AR agonist 97 (no result: p-CIP stab down, CHOP inh) | B2AR ag CP1 19 | B2AR FAP counter inactive
CC(C)c1nc2oc3c(NCCO)ncnc3c2c2c1COC(C)(C)C2	none | B2AR ag CP1 inactive | B2AR FAP counter inactive
O=C(N[C@@H](Cc1ccccc1)C(=O)NCc1ccc(F)cc1)C1CCNCC1	none (no result: Dynein cargo inh, CHOP inh)
O=c1c2ccccc2sn1-c1ccc(F)cc1	none (no result: p-CIP stab down, Dynein cargo inh, CHOP inh)
COc1ccc([C@H](C)NC[C@H](O)c2ccc(O)c(NC=O)c2)cc1	none | B2AR ag CP1 12 | B2AR FAP counter inactive
Cc1ccc(CNC(=O)Cn2nnc(C(=O)Nc3cc(C)ccc3C)c2N)cc1	none (no result: Dynein cargo inh, CHOP inh)
Cc1ccc(Cl)cc1NC(=O)c1cc2ccccc2cc1O	CHOP inh 82, Beta2AR agonist 44 | B2AR ag CP1 inactive | B2AR FAP counter inactive
CCOc1ccccc1C(=O)N[C@H](C(=O)NCc1ccccc1)C(C)C	none
COC(=O)c1cccc(NC(=O)CSc2nnc(C)n2Cc2ccccc2)c1	none
COCCCNc1ncnc2c1sc1nc(-c3ccco3)c3c(c12)CC(C)(C)OC3	Beta2AR agonist 99 | B2AR ag CP1 20 | B2AR FAP counter inactive
O=C(CCl)N1c2ccccc2SCC1c1ccccc1 (stereo unspecified)	none (no result: Dynein cargo inh, CHOP inh)
CN1CCN(CCc2nc3cc(NC(=O)COc4ccccc4)ccc3n2C)CC1	none | B2AR ag CP1 inactive | B2AR FAP counter inactive
